Legend:
Nociceptin receptor [1] = target: T1, Nociceptin receptor (Homo sapiens, UniProt P41146); experiment: Agonist activity at human NOP receptor expressed in HEK293 cells by [35S]GTPgammaS binding; type: functional, cell-based
Nociceptin receptor [2] = target: T1, Nociceptin receptor; experiment: Displacement of [3H]N/OFQ from human NOP receptor expressed in HEK293 cells; type: cell-based
Mu-type opioid receptor [3] = target: T2, Mu-type opioid receptor (Homo sapiens, UniProt P35372); experiment: Displacement of [3H]DAMGO from human mu opioid receptor expressed in CHOK1 cells; type: cell-based, CHO-K1
Mu-type opioid receptor [4] = target: T2, Mu-type opioid receptor; experiment: Agonist activity at human mu opioid receptor expressed in CHOK1 cells by [35S]GTPgammaS binding; type: functional, cell-based, CHO-K1
Mus musculus = experiment: Ex vivo receptor occupancy of NOP receptor in ddY mouse brain at 10 mg/kg, po after 1 hr by [3H]N/OFQ binding assay; type: functional
Method in brief: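 Male ddY mice (5-6 week), water-deprived 24 h, dosed orally at 10 mg/kg in 0.1% methylcellulose. Brain removed 1 h later; cerebellum and medulla discarded, membranes prepared at 4 °C. Membranes (160 µg protein) incubated with 0.3 nM [3H]N/OFQ, 30 min, 25 °C; filtration read-out. Nonspecific binding with 1 µM N/OFQ. Occupancy is inhibition of specific binding versus vehicle-treated mice, three mice, mean ± SEM.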

[5] = target: T3, Kappa-type opioid receptor (Homo sapiens, UniProt P41145); experiment: Displacement of [3H]enadoline from human kappa opioid receptor expressed in HEK293 cells; type: cell-based
[6] = target: T4, Delta-type opioid receptor (Homo sapiens, UniProt P41143); experiment: Displacement of [3H]DPDPE from human delta opioid receptor expressed in CHOK1 cells; type: cell-based, CHO-K1
[7] = target: T3, Kappa-type opioid receptor; experiment: Agonist activity at human kappa opioid receptor expressed in HEK293 cells by [35S]GTPgammaS binding; type: functional, cell-based
[8] = target: T4, Delta-type opioid receptor; experiment: Agonist activity at human delta opioid receptor expressed in CHOK1 cells by [35S]GTPgammaS binding; type: functional, cell-based, CHO-K1
[9] = target: T4, Delta-type opioid receptor; experiment: Displacement of [3H]DPDPE from human delta opioid receptor expressed in CHOK1 cells at 1 uM; type: cell-based; details: CHO-K1

T1 sequence (P41146 whole entry): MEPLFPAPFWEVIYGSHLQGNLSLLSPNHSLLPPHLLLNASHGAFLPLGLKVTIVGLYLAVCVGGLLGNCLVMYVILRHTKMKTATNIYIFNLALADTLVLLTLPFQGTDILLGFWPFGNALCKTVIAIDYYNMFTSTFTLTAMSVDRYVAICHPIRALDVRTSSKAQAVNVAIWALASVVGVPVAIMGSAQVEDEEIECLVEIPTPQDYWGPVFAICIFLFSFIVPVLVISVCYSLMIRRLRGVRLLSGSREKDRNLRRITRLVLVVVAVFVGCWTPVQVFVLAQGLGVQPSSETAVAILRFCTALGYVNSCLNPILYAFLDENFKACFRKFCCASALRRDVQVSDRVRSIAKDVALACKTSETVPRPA
T2 sequence (P35372 whole entry): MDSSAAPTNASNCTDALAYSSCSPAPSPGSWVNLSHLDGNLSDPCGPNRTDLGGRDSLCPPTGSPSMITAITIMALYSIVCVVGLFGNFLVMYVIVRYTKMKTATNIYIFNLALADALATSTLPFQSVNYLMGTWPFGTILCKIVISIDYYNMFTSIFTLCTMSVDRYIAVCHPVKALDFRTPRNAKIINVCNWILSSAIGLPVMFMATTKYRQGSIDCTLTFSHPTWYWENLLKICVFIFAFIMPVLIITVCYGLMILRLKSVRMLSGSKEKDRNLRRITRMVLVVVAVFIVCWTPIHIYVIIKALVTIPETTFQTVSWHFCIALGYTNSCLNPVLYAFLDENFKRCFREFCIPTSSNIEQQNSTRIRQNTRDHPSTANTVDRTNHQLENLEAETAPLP
T3 sequence (P41145 whole entry): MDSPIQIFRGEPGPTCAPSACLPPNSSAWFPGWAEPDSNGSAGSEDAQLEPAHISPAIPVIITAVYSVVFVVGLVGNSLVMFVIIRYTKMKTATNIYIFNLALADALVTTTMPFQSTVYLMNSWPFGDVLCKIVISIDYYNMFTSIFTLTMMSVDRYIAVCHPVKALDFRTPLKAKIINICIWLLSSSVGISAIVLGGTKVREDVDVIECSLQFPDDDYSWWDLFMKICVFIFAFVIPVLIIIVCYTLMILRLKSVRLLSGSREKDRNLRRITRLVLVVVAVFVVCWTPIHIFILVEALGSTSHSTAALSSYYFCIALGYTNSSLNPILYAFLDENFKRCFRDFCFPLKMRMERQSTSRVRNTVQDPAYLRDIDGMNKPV
T4 sequence (P41143 whole entry): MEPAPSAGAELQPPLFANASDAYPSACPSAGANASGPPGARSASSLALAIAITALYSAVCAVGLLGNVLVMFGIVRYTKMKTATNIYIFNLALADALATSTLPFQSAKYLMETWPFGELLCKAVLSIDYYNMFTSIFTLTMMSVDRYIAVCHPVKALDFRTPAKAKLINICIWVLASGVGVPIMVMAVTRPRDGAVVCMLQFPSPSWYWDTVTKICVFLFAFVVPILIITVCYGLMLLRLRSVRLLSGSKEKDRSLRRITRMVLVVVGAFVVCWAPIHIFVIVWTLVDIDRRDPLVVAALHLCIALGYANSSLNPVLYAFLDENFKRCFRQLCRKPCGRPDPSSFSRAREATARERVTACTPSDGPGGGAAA

| SMILES | EC50 (Nociceptin receptor [1]) [nM] | Ki (Nociceptin receptor [2]) [nM] | Ki (Mu-type opioid receptor [3]) [nM] | EC50 (Mu-type opioid receptor [4]) [nM] | Activity (Mus musculus) [%] | Ki [5] [nM] | Ki [6] [nM] | EC50 [7] [nM] | EC50 [8] [nM] | Activity [9] [%] |
| --- | --- | --- | --- | --- | --- | --- | --- | --- | --- | --- |
| CC1(N2CCC(n3c(-c4ccc5cc[nH]c5c4)nc4ccccc43)CC2)CCCCCCC1 | 13 | 1.7 | 151 | 8630 | -10 | – | – | – | – | – |
| CC1(N2CCC(n3c(-c4cccc(CN)c4)nc4ccccc43)CC2)CCCCCCC1 | – | – | 20 | 340 | 30 | 72 | 140 | 154 | – | – |
| CN1CCC[C@H](c2nc3ccccc3n2C2CCN(C3(C)CCCCCCC3)CC2)C1 | 1.6 | 0.24 | 11 | 71 | – | 10 | 110 | 13 | 389 | – |
| CN1CCC[C@@H](c2nc3ccccc3n2C2CCN(C3(C)CCCCCCC3)CC2)C1 | 1.4 | 0.2 | 3.7 | 67 | 61 | 25 | > 500 | 70 | 2190 | – |
| CC1(N2CCC(n3c([C@@H]4CCCNC4)nc4ccccc43)CC2)CCCCCCC1 | – | – | – | – | 53 | 23.1 | > 667 | 80 | 4700 | – |
| CC1(N2CCC(n3c([C@H]4CCCNC4)nc4ccccc43)CC2)CCCCCCC1 | – | – | – | – | – | 9.2 | 168 | 8.4 | 514 | – |
| CC1(N2CCC(n3c(-c4ccc(F)c(Cl)c4)nc4ccccc43)CC2)CCCCCCC1 | – | – | 45 | 759 | 31 | – | – | – | – | – |
| CC1(N2CCC(n3cnc4ccccc43)CC2)CCCCCCC1 | – | – | 11 | – | – | – | – | – | – | – |
| CC1(N2CCC(n3c(-c4cccc(OCCO)c4)nc4ccccc43)CC2)CCCCCCC1 | 2.6 | 0.3 | 11 | > 393 | 38 | 43 | 9.5 | 48 | – | – |
| CC1CN(c2nc3ccccc3n2C2CCN(C3(C)CCCCCCC3)CC2)CC(C)N1 (configuration not stated) | – | – | 21 | 193 | – | 15 | – | 18 | – | 29 |
| CC1(N2CCC(n3c(-c4cccc(S(C)(=O)=O)c4)nc4ccccc43)CC2)CCCCCCC1 | 1.6 | 0.15 | 6.3 | 288 | 34 | – | – | – | – | – |
| CC1(N2CCC(n3c(-c4cc5ccccc5o4)nc4ccccc43)CC2)CCCCCCC1 | 3.1 | 0.53 | 102 | 3670 | 34 | – | – | – | – | – |
| CC1(N2CCC(n3c(-c4cccc(C(F)(F)F)c4)nc4ccccc43)CC2)CCCCCCC1 | 5.7 | 0.63 | 65 | 10000 | 3.2 | 352 | 58 | 1580 | – | – |

— ChEMBL document CHEMBL1143349, “Novel non-peptide nociceptin/orphanin FQ receptor agonist, 1-[1-(1-Methylcyclooctyl)-4-piperidinyl]-2-[(3R)-3-piperidinyl]-1H-benzimidazole: design, synthesis, and structure-activity relationship of oral receptor occupancy in the brain for orally potent antianxiety drug” (J Med Chem, 2009)
